Active and inactive are the calls of the source. No cut-off for these calls is given here.
How the values were obtained:
[1] = target: T1, Vascular endothelial growth factor A, long form (Homo sapiens, UniProt P15692); test: Binding affinity to recombinant VEGFA (unknown origin) measured for 60 seconds by surface plasmon resonance assay
T1 sequence (P15692 whole entry): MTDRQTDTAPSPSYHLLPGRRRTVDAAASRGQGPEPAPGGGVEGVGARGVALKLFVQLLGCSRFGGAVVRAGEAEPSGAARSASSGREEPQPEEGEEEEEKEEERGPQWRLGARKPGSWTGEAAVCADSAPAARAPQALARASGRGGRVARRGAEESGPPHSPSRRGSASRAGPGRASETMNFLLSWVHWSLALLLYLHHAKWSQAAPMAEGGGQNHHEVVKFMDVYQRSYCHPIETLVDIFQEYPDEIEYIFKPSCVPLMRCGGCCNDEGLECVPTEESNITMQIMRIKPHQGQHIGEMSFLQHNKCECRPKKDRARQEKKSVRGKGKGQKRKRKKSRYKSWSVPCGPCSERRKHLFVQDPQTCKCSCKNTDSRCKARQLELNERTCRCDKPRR
Procedure, shortened: (§1)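 Biacore CM5 chip; proteins (100 μg/mL in 10 mM NaOAc, pH 5.0) amine-coupled to 8−12 kRU alongside BSA and unmodified reference surfaces. Compounds from 4 mM DMSO stocks diluted 1:200 in PBS (10 mM NaH2PO4, 150 mM NaCl, pH 7.4; final DMSO 0.5%), 2-fold six-point series typically 0.025−1 μM, triplicate aliquots with buffer blanks. Association and dissociation recorded; thermodynamic KD derived.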

Placenta growth factor = target: T2, Placenta growth factor (Homo sapiens, UniProt P49763); test: Binding affinity to recombinant PIGF1 (unknown origin) measured for 60 seconds by surface plasmon resonance assay; procedure, shortened: as §1
T2 sequence (P49763 whole entry): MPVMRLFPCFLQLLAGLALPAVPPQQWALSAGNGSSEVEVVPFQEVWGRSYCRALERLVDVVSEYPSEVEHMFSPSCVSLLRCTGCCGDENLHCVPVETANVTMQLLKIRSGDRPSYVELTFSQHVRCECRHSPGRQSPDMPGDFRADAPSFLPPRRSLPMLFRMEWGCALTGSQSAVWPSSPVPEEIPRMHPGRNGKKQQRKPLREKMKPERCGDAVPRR

Jurkat = test: Cytotoxicity against human Jurkat cells after 24 to 72 hrs by MTT assay; assay type: cell-based
Procedure, shortened: (§2)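 Cells kept in DMEM with 10% FBS, 2 mM L-glutamine, penicillin/streptomycin, 37 °C, 5% CO2, subcultured every two days. Seeded at 1 × 10^4 cells/well and grown without or with various compound concentrations; cell number quantified by MTT conversion at 24, 48 and 72 h. IC50 from at least two independent experiments in triplicate.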

MCF7 = test: Cytotoxicity against human MCF7 cells after 24 to 72 hrs by MTT assay; assay type: cell-based; procedure, shortened: as §2
[2] = target: T3, Vascular endothelial growth factor receptor 1 (Homo sapiens, UniProt P17948); test: Inhibition of recombinant VEGF-A/VEGFR-1 (unknown origin) interaction after 1 hr by ELISA
T3 sequence (P17948 whole entry): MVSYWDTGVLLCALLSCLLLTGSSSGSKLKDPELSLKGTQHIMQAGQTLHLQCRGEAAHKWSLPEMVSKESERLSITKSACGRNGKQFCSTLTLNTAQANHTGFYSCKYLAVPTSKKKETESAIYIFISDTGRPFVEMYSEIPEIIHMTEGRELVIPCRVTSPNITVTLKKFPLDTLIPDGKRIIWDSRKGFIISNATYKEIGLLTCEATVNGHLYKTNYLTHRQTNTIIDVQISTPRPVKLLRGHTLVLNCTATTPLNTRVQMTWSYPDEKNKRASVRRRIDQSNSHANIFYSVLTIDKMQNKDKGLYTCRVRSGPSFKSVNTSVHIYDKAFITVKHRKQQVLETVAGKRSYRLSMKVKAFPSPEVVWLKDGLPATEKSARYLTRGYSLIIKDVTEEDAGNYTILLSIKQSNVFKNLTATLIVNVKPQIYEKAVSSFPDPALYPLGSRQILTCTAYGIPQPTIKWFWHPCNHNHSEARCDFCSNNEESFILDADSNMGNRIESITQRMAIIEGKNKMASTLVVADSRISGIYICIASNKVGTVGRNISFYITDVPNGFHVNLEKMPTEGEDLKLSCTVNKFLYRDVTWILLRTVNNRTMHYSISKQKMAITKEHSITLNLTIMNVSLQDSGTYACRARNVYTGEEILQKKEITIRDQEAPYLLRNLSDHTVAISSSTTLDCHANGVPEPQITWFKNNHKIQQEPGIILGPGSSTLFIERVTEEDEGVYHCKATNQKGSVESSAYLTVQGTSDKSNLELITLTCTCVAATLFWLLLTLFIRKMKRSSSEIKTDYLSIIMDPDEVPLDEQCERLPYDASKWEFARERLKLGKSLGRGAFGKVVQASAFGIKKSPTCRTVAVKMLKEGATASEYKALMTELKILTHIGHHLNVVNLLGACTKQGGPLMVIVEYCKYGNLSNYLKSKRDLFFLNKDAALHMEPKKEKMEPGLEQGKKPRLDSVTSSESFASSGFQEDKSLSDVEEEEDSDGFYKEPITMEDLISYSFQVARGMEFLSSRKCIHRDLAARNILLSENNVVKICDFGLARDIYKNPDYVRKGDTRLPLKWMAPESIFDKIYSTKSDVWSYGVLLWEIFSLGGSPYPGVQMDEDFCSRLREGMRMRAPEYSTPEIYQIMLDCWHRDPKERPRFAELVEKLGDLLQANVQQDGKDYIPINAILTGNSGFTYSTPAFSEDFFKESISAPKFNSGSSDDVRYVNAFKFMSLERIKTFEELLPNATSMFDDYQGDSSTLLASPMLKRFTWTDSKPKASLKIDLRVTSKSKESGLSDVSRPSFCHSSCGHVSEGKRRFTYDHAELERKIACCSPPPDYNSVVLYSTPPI
Procedure, shortened: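 Competitive ELISA: Fc/VEGFR-1 coated at 0.5 μg/mL for 16 h at RT, blocked 3 h with 1% BSA. PlGF-1 (5 ng/mL) or VEGF-A (10 ng/mL) in PBS with 0.1% BSA, 5 mM EDTA, 0.004% Tween 20 added with DMSO-dissolved compound, 1 h 37 °C then 1 h RT. Biotinylated anti-ligand antibody, avidin–biotin-HRP, o-phenylenediamine/H2O2 detection at 490 nm; triplicate points, repeated twice.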

Gallus gallus [3] = species on record: Gallus gallus; test: Antiangiogenic activity in chicken embryo chorioallantoic membrane model assessed as inhibition of blood vessels growth at 10 ug/egg after 4 days; assay type: functional, tissue-based
Procedure, shortened: (§3)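 Fertilized chicken eggs incubated at 37 °C, humidified, turned several times; after 4 days a 1 cm2 window opened on the broad side. Test material applied per egg; controls received albumen (100 μL/egg); retinoic acid 2 μg/egg as positive control; at least five eggs per dose. Eggs reincubated two days, then vessels photographed under microscope; branch points compared with albumen controls; mean ± SD of three experiments, Student's t-test.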

Gallus gallus [4] = species on record: Gallus gallus; test: Antiangiogenic activity in chicken embryo chorioallantoic membrane model assessed as reduction of number of blood vessels at 10 ug/egg after 4 days; assay type: functional, tissue-based; procedure, shortened: as §3
Gallus gallus [5] = species on record: Gallus gallus; test: Antiangiogenic activity in chicken embryo chorioallantoic membrane model assessed as reduction of junction of blood vessels at 10 ug/egg after 4 days; assay type: functional, tissue-based; procedure, shortened: as §3
[6] = target: T3, Vascular endothelial growth factor receptor 1; test: Inhibition of recombinant PlGF-1/VEGFR-1 (unknown origin) interaction after 1 hr by ELISA
Gallus gallus [7] = species on record: Gallus gallus; test: Antiangiogenic activity in chicken embryo chorioallantoic membrane model assessed as reduction of size of blood vessels at 10 ug/egg after 4 days; assay type: functional, tissue-based; procedure, shortened: as §3
[8] = Antiangiogenic activity in chicken embryo chorioallantoic membrane model assessed as inhibition of blood vessels growth after 4 days; assay type: functional, tissue-based, Gallus gallus; procedure, shortened: as §3
Gallus gallus [9] = species on record: Gallus gallus; test: Antiangiogenic activity in chicken embryo chorioallantoic membrane model assessed as reduction of length of blood vessels at 10 ug/egg after 4 days; assay type: functional, tissue-based; procedure, shortened: as §3
Gallus gallus [10] = species on record: Gallus gallus; test: Antiangiogenic activity in chicken embryo chorioallantoic membrane model assessed as reduction of capillary formation at 2 ug/egg after 4 days; assay type: functional, tissue-based; procedure, shortened: as §3
Gallus gallus [11] = species on record: Gallus gallus; test: Antiangiogenic activity in chicken embryo chorioallantoic membrane model assessed as inhibition of blood vessels growth at 2 ug/egg after 4 days; assay type: functional, tissue-based; procedure, shortened: as §3

Row | SMILES | IC50 (Jurkat) [µM] | IC50 (MCF7) [µM] | Kd ([1]; read-out: Kd) [µM] | Kd (Placenta growth factor; read-out: Kd) [µM] | also measured
1 | Oc1cc(O)c2c(c1)O[C@@]1(c3ccc(O)c(O)c3)Oc3cc(O)c4c(c3[C@@H]2[C@H]1O)O[C@H](c1ccc(O)c(O)c1)[C@H](O)C4 [PROANTHOCYANIDIN A2] | > 70 | > 70 |  |  | Kd [1]: Not Active; Kd (Placenta growth factor): Not Active
2 | Oc1ccc([C@@H]2C[C@@H](c3c(O)cc(O)c4c3O[C@H](c3ccc(O)cc3)[C@H](O)C4)c3c(O)cc(O)cc3O2)cc1 | > 70 | > 70 |  |  | Kd [1]: Not Active; Kd (Placenta growth factor): Not Active
3 | Oc1ccc([C@H]2Oc3c(c(O)cc4c3[C@H]3c5c(O)cc(O)cc5O[C@@](c5ccc(O)c(O)c5)(O4)[C@@H]3O)C[C@@H]2O)cc1 [GERANIN B] | > 70 | > 70 | 0.048 | 0.023 | IC50 [2]: 65 µM
4 | Oc1ccc([C@@H]2C[C@@H](c3c(O)cc(O)c4c3O[C@H](c3ccc(O)cc3)[C@@H](O)C4)c3c(O)cc(O)cc3O2)cc1 | > 70 | > 70 | 0.016 | 0.011 | growth inhibition (GI) (Gallus gallus [3]): 56.2%; Activity (Gallus gallus [4]): Active; Activity (Gallus gallus [5]): Active; IC50 [6]: 15 µM; Activity (Gallus gallus [7]): Active; IC50 [8]: 9.79 µg; Activity (Gallus gallus [9]): Active; IC50 [2]: 50 µM
5 | O=c1cc(-c2ccc(O)c(-c3c(O)cc(O)c4c(=O)cc(-c5ccc(O)cc5)oc34)c2)oc2cc(O)cc(O)c12 [AMENTOFLAVONE] |  |  | 0.0165 | 0.0082 | 
6 | Oc1cc(O)c2c(c1)O[C@@]1(c3ccc(O)c(O)c3)Oc3cc(O)c4c(c3[C@@H]2[C@H]1O)O[C@H](c1ccc(O)c(O)c1)[C@@H](O)C4 [PROANTHOCYANIDIN A1] | > 70 | > 70 | 0.476 | 0.394 | 
7 | CC1=C(/C=C/C(C)=C/C=C/C(C)=C/C(=O)O)C(C)(C)CCC1 |  |  |  |  | Activity (Gallus gallus [10]): Active; growth inhibition (GI) (Gallus gallus [11]): 75.5%

From ChEMBL document CHEMBL2331357, “Bioassay-guided isolation of proanthocyanidins with antiangiogenic activities” (J Nat Prod, 2013)
